Data taken from ChEMBL document CHEMBL3232911, “Imidazolylchromanones containing non-benzylic oxime ethers: synthesis and molecular modeling study of new azole antifungals selective against Cryptococcus gattii” (2014).

What was measured:
Candida albicans = test: Antifungal activity against Candida albicans assessed as total growth inhibition by micro-broth dilution method; type: functional
Summary of the method: (§1)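 Broth microdilution following CLSI methods for yeasts and filamentous fungi. Compounds dissolved in DMSO, serially diluted in growth medium, inoculum added, incubation at 35 °C. MIC taken as the lowest concentration giving total inhibition of fungal growth. Testing done in triplicate.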

[1] = system: Cryptococcus gattii species complex; test: Antifungal activity against Cryptococcus gattii assessed as total growth inhibition by micro-broth dilution method; type: functional, Cryptococcus bacillisporus; summary of the method: as §1
Aspergillus fumigatus = test: Antifungal activity against Aspergillus fumigatus assessed as total growth inhibition by micro-broth dilution method; type: functional; summary of the method: as §1
Exophiala dermatitidis = test: Antifungal activity against Exophiala dermatitidis assessed as total growth inhibition by micro-broth dilution method; type: functional; summary of the method: as §1

Structure (SMILES) | MIC (Candida albicans) [µg/mL] | MIC [1] [µg/mL] | MIC (Aspergillus fumigatus) [µg/mL] | MIC (Exophiala dermatitidis) [µg/mL]
OC(Cn1cncn1)(Cn1cncn1)c1ccc(F)cc1F [FLUCONAZOLE] | 2 | > 64 | > 64 | > 64
Fc1cccc(OCCO/N=C2\c3ccccc3OCC2n2ccnc2)c1.O=[N+]([O-])O (racemic) | > 64 | 2 | 64 | 64
Clc1ccc(OCCO/N=C2\c3ccccc3OCC2n2ccnc2)cc1.O=[N+]([O-])O (racemic) | > 64 | 4 | 64 | 64
Fc1ccc(OCCO/N=C2\c3ccccc3OCC2n2ccnc2)cc1.O=[N+]([O-])O (racemic) | > 64 | 4 | 64 | 128
O=[N+]([O-])O.c1ccc(OCCO/N=C2\c3ccccc3OCC2n2ccnc2)cc1 (racemic) | > 64 | 2 | 32 | 128
Clc1cccc(OCCO/N=C2\c3ccccc3OCC2n2ccnc2)c1.O=[N+]([O-])O (racemic) | > 64 | 0.5 | 32 | 64
CCC(C)n1ncn(-c2ccc(N3CCN(c4ccc(OCC5COC(Cn6cncn6)(c6ccc(Cl)cc6Cl)O5)cc4)CC3)cc2)c1=O (stereo unspecified) [ITRACONAZOLE] | 0.25 | 0.5 | 4 | 0.5
O/N=C1\c2ccccc2OCC1n1ccnc1 (stereo unspecified) | > 64 | > 64 | > 64 | > 128
Clc1ccc(OCCO/N=C2\c3ccccc3OCC2n2ccnc2)c(Cl)c1.O=[N+]([O-])O (racemic) | > 64 | 2 | 64 | 128
